According to ChEMBL document CHEMBL1806469, “Design, synthesis, and antiproliferative activity of new 1H-pyrrolo[3,2-c]pyridine derivatives against melanoma cell lines” (Eur J Med Chem, 2011):

How the values were obtained:
NIH3T3 = test: Antiproliferation activity against mouse NIH/3T3 cells after 48 hrs by MTT assay in presence of bovine calf serum; type: cell-based; details: NIH3T3, 48 h
A-375 = test: Antiproliferation activity against human A375P cells after 48 hrs by MTT assay in presence of fetal bovine serum; type: functional, cell-based; details: A-375, 48 h
Summary of the method: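 A375P cells kept in DMEM with 10% FBS and 1% penicillin/streptomycin at 37 °C, 5% CO2. Plated at 5 × 10³ cells/well, left 24 h, then given 12 concentrations (3-fold serial dilution) for 48 h. Viability read by MTT reduction at 590 nm. IC50 from the dose-response curve; each compound tested in triplicate.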

SK-MEL-2 = test: Antiproliferation activity against human SK-MEL-2 cells after 48 hrs by SRB assay; type: functional, cell-based; details: SK-MEL-2, 48 h
Summary of the method: (§1)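 Run by the NCI. Cells grown in RPMI 1640 with 5% FBS and 2 mM glutamine, plated at 5000–40,000 cells/well by doubling time, and left 24 h at 37 °C, 5% CO2. Time-zero plates fixed with TCA. Drug (DMSO stock) given at five concentrations for 48 h. Cells fixed with cold TCA (final 10%), stained with 0.4% SRB, and read at 515 nm. IC50 taken as 50% reduction in net protein increase versus control.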

MDA-MB-435 = test: Antiproliferation activity against human MDA-MB-435 cells after 48 hrs by SRB assay; type: functional, cell-based; details: MDA-MB-435, 48 h; summary of the method: as §1
SK-MEL-28 = test: Antiproliferation activity against human SK-MEL-28 cells after 48 hrs by SRB assay; type: functional, cell-based; details: SK-MEL-28, 48 h; summary of the method: as §1
UACC-62 = test: Antiproliferation activity against human UACC62 cells after 48 hrs by SRB assay; type: functional, cell-based; details: UACC-62, 48 h; summary of the method: as §1
SK-MEL-5 = test: Antiproliferation activity against human SK-MEL-5 cells after 48 hrs by SRB assay; type: functional, cell-based; details: SK-MEL-5, 48 h; summary of the method: as §1
Malme-3M = test: Antiproliferation activity against human MALME-3M cells after 48 hrs by SRB assay; type: functional, cell-based; summary of the method: as §1
M14 = test: Antiproliferation activity against human M14 cells after 48 hrs by SRB assay; type: functional, cell-based; details: M14, 48 h; summary of the method: as §1
UACC-257 = test: Antiproliferation activity against human UACC257 cells after 48 hrs by SRB assay; type: functional, cell-based; details: UACC-257, 48 h; summary of the method: as §1
LOX IMVI = test: Antiproliferation activity against human LOXIMVI cells after 48 hrs by SRB assay; type: functional, cell-based; summary of the method: as §1

IC50 (A-375)	SMILES	IC50 (NIH3T3)	other results
100 nM	O=C(Nc1ccc(-n2ccc3c(NC(=O)c4ccccc4)nccc32)cc1)c1cccc(C(F)(F)F)c1	50 nM	–
800 nM	Cc1cn(-c2cc(C(=O)Nc3ccc(-n4ccc5c(NC(=O)c6ccccc6)nccc54)cc3)cc(C(F)(F)F)c2)cn1	5570 nM	–
5400 nM	Nc1nccc2c1ccn2-c1ccc(NC(=O)Nc2cccc(C(F)(F)F)c2)cc1	–	–
> 10000 nM	Cc1cc(NC(=O)c2cccc(C(F)(F)F)c2)ccc1-n1ccc2c(NC(=O)c3ccccc3)nccc21	–	–
5600 nM	CNC(=O)c1cc(Oc2ccc(NC(=O)Nc3ccc(Cl)c(C(F)(F)F)c3)cc2)ccn1 [SORAFENIB]	24800 nM	–
2700 nM	Cc1cc(NC(=O)c2ccc(Cl)c(C(F)(F)F)c2)ccc1-n1ccc2c(NC(=O)c3ccccc3)nccc21	–	–
6200 nM	Nc1nccc2c1ccn2-c1ccc(NC(=O)c2ccc(N3CCOCC3)c(C(F)(F)F)c2)cc1	–	–
300 nM	O=C(Nc1ccc(-n2ccc3c(NC(=O)c4ccccc4)nccc32)cc1)c1cc(N2CCOCC2)cc(C(F)(F)F)c1	270 nM	–
7 nM	O=C(Nc1ccc(-n2ccc3c(NC(=O)c4ccccc4)nccc32)cc1)c1ccc(N2CCOCC2)c(C(F)(F)F)c1	1740 nM	IC50 (SK-MEL-2): 637 nM; IC50 (MDA-MB-435): 119 nM; IC50 (SK-MEL-28): 292 nM; IC50 (UACC-62): 485 nM; IC50 (SK-MEL-5): 138 nM; IC50 (Malme-3M): 11500 nM; IC50 (M14): 763 nM; IC50 (UACC-257): 1980 nM; IC50 (LOX IMVI): 45.6 nM
3800 nM	Nc1nccc2c1ccn2-c1ccc(NC(=O)c2ccc(Cl)c(C(F)(F)F)c2)cc1	–	–
> 10000 nM	O=C(Nc1ccc(-n2ccc3c(NC(=O)c4ccccc4)nccc32)cc1)Nc1cccc(Cl)c1Cl	–	–
2400 nM	O=C(Nc1ccc(-n2ccc3c(NC(=O)c4ccccc4)nccc32)cc1)Nc1ccc(Cl)c(C(F)(F)F)c1	–	–
> 10000 nM	Cc1cc(NC(=O)Nc2cccc(Cl)c2Cl)ccc1-n1ccc2c(NC(=O)c3ccccc3)nccc21	–	–
1800 nM	O=C(Nc1ccc(-n2ccc3c(NC(=O)c4ccccc4)nccc32)cc1)Nc1cc(C(F)(F)F)cc(C(F)(F)F)c1	–	–
16.4 nM	O=C(Nc1ccc(-n2ccc3c(NC(=O)c4ccccc4)nccc32)cc1)c1ccc(Cl)c(C(F)(F)F)c1	5650 nM	–
> 10000 nM	Cc1cc(NC(=O)c2ccc(N3CCOCC3)c(C(F)(F)F)c2)ccc1-n1ccc2c(NC(=O)c3ccccc3)nccc21	–	–
8000 nM	Nc1nccc2c1ccn2-c1ccc(NC(=O)Nc2ccc(Cl)c(C(F)(F)F)c2)cc1	–	–
1000 nM	O=C(Nc1nccc2c1ccn2-c1ccc(NC(=O)c2ccc(-c3cc(C(F)(F)F)ccc3Cl)o2)cc1)c1ccccc1	15900 nM	–
95 nM	CCN1CCN(Cc2ccc(NC(=O)Nc3ccc(-n4ccc5c(NC(=O)c6ccccc6)nccc54)cc3)cc2C(F)(F)F)CC1	980 nM	IC50 (SK-MEL-2): 3620 nM; IC50 (MDA-MB-435): 894 nM; IC50 (SK-MEL-28): 1290 nM; IC50 (UACC-62): 1270 nM; IC50 (SK-MEL-5): 764 nM; IC50 (Malme-3M): 1540 nM; IC50 (M14): 1220 nM; IC50 (UACC-257): 1590 nM; IC50 (LOX IMVI): 481 nM
200 nM	O=C(Nc1ccc(-n2ccc3c(NC(=O)c4ccccc4)nccc32)cc1)Nc1ccc(Cl)c(Cl)c1	11500 nM	–
7000 nM	O=C(Nc1ccc(-n2ccc3c(NC(=O)c4ccccc4)nccc32)cc1)Nc1cccc(C(F)(F)F)c1	–	–
